Measured values published in paper PMC11261800 (Heliyon, 2024).

Tested on: HaCaT cells
Assay: Proliferation of HaCaT keratinocytes, CCK-8
Assay type: cell-based, human
Details: 100 μM, positive control, 72 h, 0.4 % serum
Summary of the method: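 HaCaT keratinocytes, grown at 37 °C in DMEM with 10 % (v/v) FBS, were seeded at 5 × 10^3 cells/well and cultured for 24 h. They were then serum-starved for 24 h in DMEM with 0.4 % serum and exposed to test sample in the same medium for 72 h. After 2 h in 10 % CCK-8, A450 was read. Proliferative activity = (A2−A1)/(A3−A1) × 100 %, against untreated cells and cell-free blank; mean ± SD, n = 3.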

B1: Epidermal growth factor (protein, UniProt P01133 23-1207, looked up)
Pro-epidermal growth factor: PQHWSCPEGTLAGNGNSTCVGPAPFLIFSHGNSIFRIDTEGTNYEQLVVDAGVSVIMDFHYNEKRIYWVDLERQLLQRVFLNGSRQERVCNIEKNVSGMAINWINEEVIWSNQQEGIITVTDMKGNNSHILLSALKYPANVAVDPVERFIFWSSEVAGSLYRADLDGVGVKALLETSEKITAVSLDVLDKRLFWIQYNREGSNSLICSCDYDGGSVHISKHPTQHNLFAMSLFGDRIFYSTWKMKTIWIANKHTGKDMVRINLHSSFVPLGELKVVHPLAQPKAEDDTWEPEQKLCKLRKGNCSSTVCGQDLQSHLCMCAEGYALSRDRKYCEDVNECAFWNHGCTLGCKNTPGSYYCTCPVGFVLLPDGKRCHQLVSCPRNVSECSHDCVLTSEGPLCFCPEGSVLERDGKTCSGCSSPDNGGCSQLCVPLSPVSWECDCFPGYDLQLDEKSCAASGPQPFLLFANSQDIRHMHFDGTDYGTLLSQQMGMVYALDHDPVENKIYFAHTALKWIERANMDGSQRERLIEEGVDVPEGLAVDWIGRRFYWTDRGKSLIGRSDLNGKRSKIITKENISQPRGIAVHPMAKRLFWTDTGINPRIESSSLQGLGRLVIASSDLIWPSGITIDFLTDKLYWCDAKQSVIEMANLDGSKRRRLTQNDVGHPFAVAVFEDYVWFSDWAMPSVMRVNKRTGKDRVRLQGSMLKPSSLVVVHPLAKPGADPCLYQNGGCEHICKKRLGTAWCSCREGFMKASDGKTCLALDGHQLLAGGEVDLKNQVTPLDILSKTRVSEDNITESQHMLVAEIMVSDQDDCAPVGCSMYARCISEGEDATCQCLKGFAGDGKLCSDIDECEMGVPVCPPASSKCINTEGGYVCRCSEGYQGDGIHCLDIDECQLGEHSCGENASCTNTEGGYTCMCAGRLSEPGLICPDSTPPPHLREDDHHYSVRNSDSECPLSHDGYCLHDGVCMYIEALDKYACNCVVGYIGERCQYRDLKWWELRHAGHGQQQKVIVVAVCVVVLVMLLLLSLWGAHYYRTQKLLSKNPKNPYEESSRDVRSRRPADTEDGMSSCPQPWFVVIKEHQDLKNGGQPVAGEDGQAADGSMQPTSWRQEPQLCGMGTEQGCWIPVSSDKGSCPQVMERSFHMPSYGTQTLEGGVEKPHSLLSANPLWQQRALDPPHQMELTQ
modifications: Pro-epidermal growth factor
- cell viability (proliferation of HaCaT keratinocytes): 106.76%
